{
  "source": "the M2OR odorant receptor database",
  "conditions_in_all_cases": "stereoisomer not certain",
  "key": {"[1]": {"molecular_target": "T1, UniProt E9Q9Z6", "T1 sequence (whole entry)": "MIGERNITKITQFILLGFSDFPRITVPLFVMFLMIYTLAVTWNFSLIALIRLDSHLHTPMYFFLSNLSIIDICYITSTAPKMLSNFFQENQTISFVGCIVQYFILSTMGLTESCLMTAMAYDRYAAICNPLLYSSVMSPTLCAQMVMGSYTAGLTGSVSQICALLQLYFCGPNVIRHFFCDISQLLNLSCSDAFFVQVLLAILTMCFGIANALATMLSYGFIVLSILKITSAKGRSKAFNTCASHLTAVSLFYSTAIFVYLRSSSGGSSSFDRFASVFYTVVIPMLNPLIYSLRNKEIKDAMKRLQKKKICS", "how_it_was_run": "(§1)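 Whether a receptor–molecule pair is responsive (active) rests on the original authors' judgment that its measured signal was statistically different from baseline. Pairs without that judgment are non-responsive (inactive). Sources used varied assay methods, commonly transient luciferase assays in mammalian cell lines.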"}, "[2]": {"molecular_target": "T2, UniProt B2RVX8", "T2 sequence (whole entry)": "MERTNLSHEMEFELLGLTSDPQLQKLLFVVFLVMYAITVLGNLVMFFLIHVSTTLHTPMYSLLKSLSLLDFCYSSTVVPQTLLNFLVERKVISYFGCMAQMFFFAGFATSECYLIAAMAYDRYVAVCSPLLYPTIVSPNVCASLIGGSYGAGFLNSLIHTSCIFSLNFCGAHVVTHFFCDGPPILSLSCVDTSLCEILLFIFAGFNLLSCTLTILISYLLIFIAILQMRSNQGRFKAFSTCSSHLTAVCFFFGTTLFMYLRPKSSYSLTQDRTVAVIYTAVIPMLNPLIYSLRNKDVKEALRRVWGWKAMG", "how_it_was_run": "as §1"}, "[3]": {"molecular_target": "T3, UniProt E9Q546", "T3 sequence (whole entry)": "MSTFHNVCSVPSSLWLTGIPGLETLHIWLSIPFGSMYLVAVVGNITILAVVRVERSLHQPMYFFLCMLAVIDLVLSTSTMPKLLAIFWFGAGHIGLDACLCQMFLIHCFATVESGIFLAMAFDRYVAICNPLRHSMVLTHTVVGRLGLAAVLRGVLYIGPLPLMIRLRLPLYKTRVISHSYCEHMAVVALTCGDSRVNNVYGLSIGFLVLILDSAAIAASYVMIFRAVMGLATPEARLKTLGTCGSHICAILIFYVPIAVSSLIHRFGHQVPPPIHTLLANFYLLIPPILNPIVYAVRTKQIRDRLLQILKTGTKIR", "how_it_was_run": "as §1"}, "[4]": {"molecular_target": "T4, UniProt K7N609", "T4 sequence (whole entry)": "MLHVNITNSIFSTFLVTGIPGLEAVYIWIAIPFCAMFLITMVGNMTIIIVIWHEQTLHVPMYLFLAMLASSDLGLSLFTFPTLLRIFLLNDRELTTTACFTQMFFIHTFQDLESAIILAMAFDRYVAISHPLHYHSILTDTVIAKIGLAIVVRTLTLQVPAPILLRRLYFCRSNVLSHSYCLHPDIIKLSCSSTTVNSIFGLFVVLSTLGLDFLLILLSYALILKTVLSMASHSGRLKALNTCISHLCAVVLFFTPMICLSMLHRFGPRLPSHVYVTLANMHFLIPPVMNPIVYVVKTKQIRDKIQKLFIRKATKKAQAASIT", "how_it_was_run": "as §1"}, "[5]": {"molecular_target": "T5, UniProt L7MU75", "T5 sequence (whole entry)": "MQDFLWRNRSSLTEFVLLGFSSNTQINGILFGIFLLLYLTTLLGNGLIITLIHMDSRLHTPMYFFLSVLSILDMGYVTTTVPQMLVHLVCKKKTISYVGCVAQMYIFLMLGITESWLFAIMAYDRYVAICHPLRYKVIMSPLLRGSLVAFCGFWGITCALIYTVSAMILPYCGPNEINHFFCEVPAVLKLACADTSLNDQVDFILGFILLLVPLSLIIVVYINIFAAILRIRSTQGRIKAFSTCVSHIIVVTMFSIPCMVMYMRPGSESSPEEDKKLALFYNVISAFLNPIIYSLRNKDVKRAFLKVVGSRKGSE", "how_it_was_run": "as §1"}, "[6]": {"molecular_target": "T6, UniProt L7N210", "T6 sequence (whole entry)": "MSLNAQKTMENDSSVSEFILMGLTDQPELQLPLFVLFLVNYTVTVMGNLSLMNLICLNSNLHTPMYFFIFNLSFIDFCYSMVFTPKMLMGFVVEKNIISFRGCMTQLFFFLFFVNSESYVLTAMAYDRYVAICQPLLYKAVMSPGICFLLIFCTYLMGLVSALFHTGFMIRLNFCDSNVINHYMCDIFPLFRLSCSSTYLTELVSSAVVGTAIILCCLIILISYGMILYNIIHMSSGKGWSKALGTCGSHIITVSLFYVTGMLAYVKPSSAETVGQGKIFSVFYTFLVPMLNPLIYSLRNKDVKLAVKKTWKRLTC", "how_it_was_run": "as §1"}, "[7]": {"molecular_target": "T7, UniProt Q7TQV4", "T7 sequence (whole entry)": "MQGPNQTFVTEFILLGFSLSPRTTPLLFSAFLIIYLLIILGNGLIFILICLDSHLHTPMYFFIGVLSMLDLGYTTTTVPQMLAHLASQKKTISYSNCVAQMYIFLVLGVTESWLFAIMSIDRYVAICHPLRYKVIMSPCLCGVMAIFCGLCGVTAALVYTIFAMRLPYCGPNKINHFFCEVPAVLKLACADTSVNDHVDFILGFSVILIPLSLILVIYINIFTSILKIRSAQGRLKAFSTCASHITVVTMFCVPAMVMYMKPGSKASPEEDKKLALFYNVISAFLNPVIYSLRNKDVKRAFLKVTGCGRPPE", "how_it_was_run": "as §1"}, "[8]": {"molecular_target": "T8, UniProt Q7TR71", "T8 sequence (whole entry)": "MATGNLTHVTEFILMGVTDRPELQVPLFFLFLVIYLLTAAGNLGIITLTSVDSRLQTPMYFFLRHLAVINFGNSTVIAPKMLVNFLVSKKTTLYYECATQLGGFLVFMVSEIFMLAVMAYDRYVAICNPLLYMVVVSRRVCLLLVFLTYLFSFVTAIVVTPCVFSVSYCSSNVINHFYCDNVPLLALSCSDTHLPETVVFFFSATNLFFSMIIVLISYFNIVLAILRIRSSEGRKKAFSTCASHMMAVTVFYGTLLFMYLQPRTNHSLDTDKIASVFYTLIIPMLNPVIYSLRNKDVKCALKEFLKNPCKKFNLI", "how_it_was_run": "as §1"}, "[9]": {"molecular_target": "T9, UniProt Q7TRA3", "T9 sequence (whole entry)": "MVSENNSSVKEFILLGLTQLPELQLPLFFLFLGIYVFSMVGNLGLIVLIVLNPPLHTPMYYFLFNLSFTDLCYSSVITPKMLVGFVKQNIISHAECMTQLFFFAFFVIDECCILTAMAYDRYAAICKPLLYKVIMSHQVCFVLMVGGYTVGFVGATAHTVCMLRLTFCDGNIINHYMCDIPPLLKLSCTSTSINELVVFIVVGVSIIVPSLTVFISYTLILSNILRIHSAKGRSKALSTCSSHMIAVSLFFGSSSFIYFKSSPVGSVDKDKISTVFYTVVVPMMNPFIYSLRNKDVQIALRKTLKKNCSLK", "how_it_was_run": "as §1"}, "[10]": {"molecular_target": "T10, UniProt Q7TRE4", "T10 sequence (whole entry)": "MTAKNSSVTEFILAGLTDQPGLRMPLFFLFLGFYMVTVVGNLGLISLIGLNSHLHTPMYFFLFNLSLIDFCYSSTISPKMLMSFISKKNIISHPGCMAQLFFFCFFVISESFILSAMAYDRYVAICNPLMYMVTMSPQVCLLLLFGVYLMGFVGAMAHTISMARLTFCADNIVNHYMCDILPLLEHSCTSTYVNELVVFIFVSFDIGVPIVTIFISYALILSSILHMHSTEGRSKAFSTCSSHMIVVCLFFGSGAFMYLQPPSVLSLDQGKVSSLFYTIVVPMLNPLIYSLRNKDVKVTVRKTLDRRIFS", "how_it_was_run": "as §1"}},
  "data": [
    {"compound": "Cc1c([N+](=O)[O-])c(C)c([N+](=O)[O-])c(C(C)(C)C)c1[N+](=O)[O-]", "values": [
      {"measurement": "odorant receptor agonist call", "setting": "[1]", "result": "active"}
    ]},
    {"compound": "CC(=O)c1cc2c(cc1C)C(C)(C)C(C)CC2(C)C", "note": "(stereo unspecified)", "values": [
      {"measurement": "odorant receptor agonist call", "setting": "[1]", "result": "active"}
    ]},
    {"compound": "CCC1CCC(=O)O1", "note": "(stereo unspecified)", "values": [
      {"measurement": "odorant receptor agonist call", "setting": "[2]", "result": "inactive"},
      {"measurement": "odorant receptor agonist call", "setting": "[3]", "result": "inactive"},
      {"measurement": "odorant receptor agonist call", "setting": "[4]", "result": "inactive"},
      {"measurement": "odorant receptor agonist call", "setting": "[5]", "result": "inactive"},
      {"measurement": "odorant receptor agonist call", "setting": "[6]", "result": "inactive"},
      {"measurement": "odorant receptor agonist call", "setting": "[7]", "result": "active"},
      {"measurement": "odorant receptor agonist call", "setting": "[8]", "result": "active"},
      {"measurement": "odorant receptor agonist call", "setting": "[9]", "result": "inactive"},
      {"measurement": "odorant receptor agonist call", "setting": "[10]", "result": "inactive"}
    ]}
  ]
}
